Measurements as given in the array DNA melting data of Ke et al. (doi:10.1101/2024.01.08.574731).

What was measured:
[1] = folding enthalpy; higher = less favourable; fluorescence melt of hairpins on a sequencing array, two-state fit; details: sodium 0.088 M
Summary of the method: (§1)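 On a sequenced MiSeq flow cell, library hairpins with annealed Cy3 and quencher oligos were imaged for Cy3 fluorescence in 2.5 °C steps up to 60 °C, in 50 mM Na-HEPES pH 8.0, 25 mM NaCl. Normalisation used pre-quench Cy3 and control constructs. Bootstrapped two-state fits gave melting temperature and folding enthalpy, combined by inverse variance across four replicates and with fitted temperatures raised by 9.35 °C to match UV melts.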

[2] = melting temperature; fluorescence melt of hairpins on a sequencing array, two-state fit, raised by 9.35 °C to match UV melts; details: sodium 0.088 M
Summary of the method: as §1

Row | Sequence | folding enthalpy [1] [kcal/mol] | Tm [2] [°C]
1 | GGACCCGGAAACGAGTCC ((((.((....)).)))) | -32.4 | 49.3
2 | GATGCAGGAAACTGCACC (.(((((....))))).) | -12.7 | 40.5
3 | GTCTCCGCGAAAGCGGAC (((..(((....)))))) | -6.7 | 34.2
4 | GATCTAATATTAGATC ((((((....)))))) | -40.3 | 43.2
5 | GCGGCTGGAAACAGTCGC (((.(((....))).))) | -47.4 | 67.3
6 | GACTCCGAAAGGACAGTC ((((((....)))..))) | -19.2 | 37.9
7 | GGCTAGGGAAACTTAGCC (((((.(....).))))) | -37.1 | 49.4
8 | GTCGCAGGAAACTACGAC ((((.((....)).)))) | -32.1 | 46.3
9 | GCACTAACGAAAGTTTGC (((..(((....)))))) | -15 | 32.7
10 | GACATTGGAAACAACGTC (((.(((....))).))) | -23.2 | 34
11 | GGGCCCGAAAGGGCGCCC ((((((....)))..))) | -9.86 | 58.2
12 | GTGTGGGGAAACCTACGC (.((.((....)).)).) | -24.1 | 39.2
13 | GCTGGAGGAAACTTCAGC ((((.((....)).)))) | -40.8 | 50
14 | GCCCACCGAAAGGTGGC (((.(((....)))))) | -9.61 | 62.3
15 | GGAGTGGAAACACTCC ((((((....)))))) | -33 | 63.2
16 | GCGTCCGAAAGGAGCGC ((((((....))).))) | -22.9 | 66.8
17 | GTACTGGGAAACCAGTGC (.(((((....))))).) | -22.6 | 50.2
18 | GTCTACGGAAACGTAGGC (.(((((....))))).) | -29.2 | 51.2
19 | GATCAGGTACTGATC ((((((...)))))) | -41.1 | 61.4
20 | GCATCCGAAAGGATATGC ((((((....)))..))) | -15.7 | 47.6
21 | GCGTTGCGAAAGCAGTGC ((..(((....)))..)) | -17.8 | 51.6
22 | GCCCCCGGAAACGGGAGC ((.((((....)))).)) | -25 | 54.2
23 | GGACACGAAAGTGTTCC ((((((....))).))) | -17.5 | 56

Row | Sequence | folding enthalpy [1] [kcal/mol] | Tm [2] [°C]
24 | GCAATTCGAAAGAACTGC (((.(((....))).))) | -31.4 | 43.4
25 | GCCAACGAAAGTTATGGC ((((((....)))..))) | -30.7 | 45.7
26 | CGTAGCGGAAACGCAACG (((.(((....))).))) | -29.5 | 53
27 | GCTCTATCGAAAGATAGC (((..(((....)))))) | -13.6 | 30.2
28 | GCTGATGGAAACATCAGC (((((((....))))))) | -43.5 | 67.6
29 | GACTCCGGAAACGGGGTC (((.(((....))).))) | -38 | 57.2
30 | GGACGCGGAAACACGTCC (((((.(....).))))) | -38.9 | 54.8
31 | GATCCACTATGGATC ((((((...)))))) | -30.6 | 52.7
32 | GAAGAGAAATCTTC (((((....))))) | -10.9 | 30.6
33 | GCACACGAAAGTGATTGC ((((((....)))..))) | -18.5 | 39.8
34 | GCTGAGCGAAAGCTAGC (((.(((....)))))) | -26.3 | 53
35 | GATCGAAGTCTCGATC ((((((....)))))) | -35.1 | 49.2
36 | GAATGCGGAAACGCACTC ((.((((....)))).)) | -13.1 | 38.4
37 | GATCATAGCGATGATC ((((((....)))))) | -44.1 | 46.9
38 | GGTGGTGGAAACGCCACC (((((.(....).))))) | -35.4 | 63.5
39 | GGTTTCGGAAACGGAACC ((((.((....)).)))) | -45 | 52.6
40 | GGGTAAGAAATTACCC ((((((....)))))) | -27.4 | 50.9
41 | GAGTACGAAAGTATTCTC ((((((....)))..))) | -27.4 | 42.6
42 | GATCCGACTACGGATC ((((((....)))))) | -35.6 | 57.1
43 | GATCAATTGGTTGATC ((((((....)))))) | -40.5 | 45.8
44 | GCTCAGCGAAAGCCGGGC ((.(.((....)).).)) | -17.1 | 45.4
45 | GGGTTTGGAAACAAACTC (.(((((....))))).) | -29.8 | 46.6
46 | GGATTAGGAAACTAGTCC (((.(((....))).))) | -25.2 | 37.2

Row | Sequence | folding enthalpy [1] [kcal/mol] | Tm [2] [°C]
47 | GATCAGCCGGCTGATC ((((((....)))))) | -48 | 63.4
48 | GCGCAGCGAAAGCGCCGC (((..((....))..))) | -13.1 | 59.4
49 | GTGGACGGAAACATCCAC (((((.(....).))))) | -31.8 | 43.6
50 | GATCGTTCTACGATC ((((((...)))))) | -35.3 | 59.6
51 | GCTCCCGGAAACGGGGGC ((.((((....)))).)) | -26.7 | 68.5
52 | GCAGGGCGAAAGCGATGC (((..((....))..))) | -26.1 | 57
53 | GAGGGCGAAAGCCTACTC ((((((....)))..))) | -11 | 41.1
54 | GAGCCGCGAAAGCGACTC (((.(((....))).))) | -26.2 | 65.3
55 | GAGCTGGGAAACCGGTTC ((.(.((....)).).)) | -23.3 | 35.7
56 | GCTGAGCGAAAGCCAAGC (((..((....))..))) | -18.8 | 48.6
57 | GAAACCGAAAGGTCTTC ((((((....))).))) | -19.4 | 40.4
58 | GCCAATGGAAACGTTGGC (((((.(....).))))) | -49.3 | 53.7
59 | GGAAACGAAAGTTCTTCC ((((((....)))..))) | -14.9 | 32.2
60 | GATCGATCACTCGATC ((((((....)))))) | -41.5 | 51.2
61 | GGCTTTCGAAAGAACGCC (((.(((....))).))) | -39.3 | 50.2
62 | GCGCCGCGAAAGCGAGGC ((..(((....)))..)) | -13.7 | 54.8
63 | TCACAGAAATGTGA (((((....))))) | -14.6 | 39.8
64 | GCACTTGGAAACAAATGC (((.(((....))).))) | -24.8 | 35.4
65 | GCGGGTACCCGC ((((....)))) | -34.1 | 67.7
66 | GGGCGCGAAAGCGGACCC ((((((....)))..))) | -12.8 | 61.5
67 | GCGACTGGTCGC ((((....)))) | -38.1 | 60.3
68 | GTGAGTGGAAACACCCAC (((.(((....))).))) | -31.4 | 43.2
69 | GAACGGAAACGTTC (((((....))))) | -31.7 | 55.2
